SIRT5 block: sirtuin-5 (human) deacylase inhibition. actives 1.1% (n = 330,000). inhibition, % at 15 µM. Purified SirT5, succinyl-peptide AMC, trypsin-coupled fluorescence; in the data active = inhibition above about 15%; inconclusive = no clear call, values can overlap the other calls
DENV2 CPE: DENV2-induced cell death inhibition. DENV2-infected cells, cytopathic effect rescue, plate reader. CPE inhibition, % at 9.99 µM. actives 1.7% (n = 350,000). AID 651640; in the data active = CPE inhibition above about 20%, passing the limit was not always enough; inconclusive = no clear call, values can overlap the other calls; tested in BHK-21 cells
E-selectin induc: induces E-selectin expression in human endothelial cells | AID 686992 | HUVEC E-selectin immunofluorescence imaging; normalized: neutral wells 0, TNF-alpha wells 100 | P16581 | actives 0.37% (n = 260,000) | activation, % at 7.58 µM;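 active = mean E-selectin-positive cell signal at least 10% of the positive control, reached in at least 60% of replicates, without over 20% cell loss; inconclusive = no rule given, readout overlaps actives, possibly toxicity-flagged; inactive = the rest, including those meeting only one limit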
Target sequence (P16581 whole entry, looked up): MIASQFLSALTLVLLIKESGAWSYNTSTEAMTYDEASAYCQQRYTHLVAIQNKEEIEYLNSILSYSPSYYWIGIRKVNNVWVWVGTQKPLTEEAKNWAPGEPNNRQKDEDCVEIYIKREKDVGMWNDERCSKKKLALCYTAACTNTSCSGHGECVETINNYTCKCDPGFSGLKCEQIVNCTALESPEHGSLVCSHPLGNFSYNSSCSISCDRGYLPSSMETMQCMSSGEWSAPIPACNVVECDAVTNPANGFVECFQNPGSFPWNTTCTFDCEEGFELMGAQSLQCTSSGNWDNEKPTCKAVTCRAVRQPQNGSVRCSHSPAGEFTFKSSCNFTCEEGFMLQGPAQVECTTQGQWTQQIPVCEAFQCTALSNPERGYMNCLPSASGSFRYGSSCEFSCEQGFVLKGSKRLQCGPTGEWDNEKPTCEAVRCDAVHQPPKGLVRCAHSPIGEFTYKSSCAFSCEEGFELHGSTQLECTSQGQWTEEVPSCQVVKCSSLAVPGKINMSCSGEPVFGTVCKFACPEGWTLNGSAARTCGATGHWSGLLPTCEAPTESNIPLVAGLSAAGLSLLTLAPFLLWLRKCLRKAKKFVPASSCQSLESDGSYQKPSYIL
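Test system – human umbilical vein endothelial cells (HUVEC), E-selectin induction · Input – 3,000 HUVEC seeded per well · Buffer or medium – EGM-2, gelatin · Compound dosing – single-point compound dose · Detection – immunofluorescence imaging · Measure – percent E-selectin-positive cells · Controls – TNF-alpha high, DMSO low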
Large screens that a line does not name were inactive. A selection: hits, their analogues and other compounds. The true share with any hit is near 2.9%.

Cc1ccc(NC(=O)c2sc3ccccc3c2Cl)nc1	none (no result: E-selectin induc)
O=C(C1=NN[C@@H]2C(=O)N(c3cccc(F)c3)C(=O)[C@H]12)c1cnccn1	none (no result: E-selectin induc)
COCC(=O)Nc1ccc2c(c1)OC[C@H](C)N(Cc1ccncc1)C[C@H](C)[C@H](OC)CN(C)C2=O	none
CCc1ccc(C2N(c3ccc(OC)cc3)C(=O)C3CCCN32)cc1 (stereo not drawn)	none
CCOC(=O)c1ccc(S(=O)(=O)N2CCN(C(=O)CSc3nc4ccccc4o3)CC2)cc1	DENV2 CPE 29
Cc1ccccc1S(=O)(=O)N(C)C[C@H]1OCc2ccccc2-c2c(n(C)c3ccccc23)C(=O)N([C@H](C)CO)C[C@@H]1C	none
C=CCC12C=C(OC)C(=O)OC(OC)(C1O)[C@H](c1ccc3c(c1)OCO3)[C@H]2C (stereo partly drawn)	none (no result: E-selectin induc)
COc1ccccc1-c1cnc2c(c1)C(=O)N([C@H](C)CO)C[C@H](C)[C@@H](CN(C)C(=O)c1cccnc1)O2	none
Cc1ccc(SCC(=O)NCCc2ccccc2)cc1	none
O=C(CCNS(=O)(=O)c1ccccc1C(F)(F)F)N1CCN(C(c2ccccc2)c2ccccc2)CC1	DENV2 CPE 91.5
Fc1ccc(Nc2nc(NCc3ccco3)c3ccccc3n2)cc1	none
O=C(CSc1cccc[n+]1[O-])N1CCCCCC1	none (no result: SIRT5 block, DENV2 CPE)
CCCn1c(=O)c(C(=O)NNS(=O)(=O)c2ccc(C)cc2)c(O)c2ccccc21	DENV2 CPE 35 (no result: E-selectin induc)
CN(CCOc1ccc(Cl)cc1)CC(=O)Nc1ccc(OC(F)(F)F)cc1	none (no result: E-selectin induc)
N#CC1=CN(Cc2ccccc2)C=C(/C=N/Nc2ccccc2)C1	none
O=C(C1CC1)N1CC(=O)N2[C@H](CO)[C@@H](c3ccc(C#CCc4ccccc4)cc3)[C@@H]2C1	none
COCCCNc1ccn2nc(-c3ccc(Cl)cc3)cc2n1	DENV2 CPE 30.2
C[C@@H]1CN([C@H](C)CO)C(=O)Cc2cc(NC(=O)CCN3CCOCC3)ccc2O[C@H]1CN(C)S(C)(=O)=O	E-selectin induc 331.7
Cc1noc(C)c1NC(=O)N(C)C[C@@H]1OCCCC[C@@H](C)Oc2ccc(NC(=O)NC3CCCCC3)cc2C(=O)N([C@@H](C)CO)C[C@H]1C	DENV2 CPE 75.8 (no result: E-selectin induc)
NC(=O)NCC#Cc1ccc2c(c1)[C@]1(C(=O)N2)[C@H](c2ccccc2OCCO)N2[C@H](c3ccccc3)[C@H](c3ccccc3)OC(=O)[C@H]2[C@@H]1C(=O)N1CCCCCCC1	none (no result: E-selectin induc)
C[C@@H]1CN([C@@H](C)CO)C(=O)Cc2cc(NC(=O)Cn3cnnn3)ccc2O[C@@H]1CN(C)Cc1ccc(Oc2ccccc2)cc1	none
CN(C)c1cccc(C(=O)NCc2ccc3c(c2)OCO3)c1	DENV2 CPE inconclusive, E-selectin induc 29
CN1C(=O)c2cc(NC(=O)c3cnccn3)ccc2OC[C@H]2O[C@@H](CC(=O)NCC3CCCCC3)CC[C@H]21	none
C=CCOc1ccc(/C=C/C(=O)OCC(=O)N2CCN(S(=O)(=O)c3ccc(C)cc3C)CC2)cc1	none (no result: DENV2 CPE)
COc1ccc(NC(=O)Nc2ccc3c(c2)C(=O)N([C@H](C)CO)C[C@@H](C)[C@@H](CN(C)Cc2ccc(C(F)(F)F)cc2)O3)cc1	SIRT5 block 20.7
Cc1ccc2c(c1)CCO[C@]21O[C@H](CCO)C[C@H](O)[C@H]1O	none
C[C@H]1CN([C@@H](C)CO)C(=O)c2ccccc2-c2ccccc2CO[C@@H]1CN(C)Cc1cccc(C(F)(F)F)c1	SIRT5 block 19
C[C@@H]1CN([C@@H](C)CO)C(=O)c2cc(N(C)C)ccc2O[C@@H](C)CCCCO[C@@H]1CN(C)C(=O)Nc1ccccc1	SIRT5 block 16.0, DENV2 CPE inconclusive
O=C(CS(=O)(=O)c1ccccc1)N1CCN(c2ccccc2)CC1	DENV2 CPE 103.1
Cc1ccccc1S(=O)(=O)N1CCCCN2[C@H](CO)[C@H](c3ccc(-c4cccc(F)c4)cc3)[C@H]2C1	none
COc1ccc(CN(C)C[C@H]2OCCCC[C@@H](C)Oc3ccc(NC(=O)Nc4ccc(OC)cc4)cc3C(=O)N([C@@H](C)CO)C[C@@H]2C)cc1	none (no result: E-selectin induc)
C[C@H]1CN([C@@H](C)CO)C(=O)c2cc(C3=CCCC3)cnc2O[C@H]1CN(C)C(=O)Nc1ccccc1	none
CC(=O)c1ccc(S(=O)(=O)N2CCN(c3ccccc3F)CC2)cc1	none
Cc1noc(C)c1NC(=O)Nc1ccc2c(c1)C(=O)N([C@@H](C)CO)C[C@H](C)[C@H](CN(C)C(=O)NC1CCCCC1)OCCCC[C@@H](C)O2	DENV2 CPE 28.8
Cc1cc(C)n(C(=O)CNC(=O)c2cccs2)n1	SIRT5 block 23 (no result: DENV2 CPE, E-selectin induc)
CC1CCC(NC(=O)CCCCn2c(=O)[nH]c3ccsc3c2=O)CC1 (stereo not drawn)	none (no result: E-selectin induc)
CC1CCCC(NC(=O)COC(=O)CCSc2ccccc2)C1C (stereo not drawn)	SIRT5 block 16
COCC(=O)Nc1ccc2c(c1)[C@@H]1C[C@@H](CC(=O)NC3CCCCC3)O[C@H](CO)[C@@H]1O2	none
O=C(NC1CCS(=O)(=O)C1)c1ccc(S(=O)(=O)N2CCCC2)cc1 (stereo not drawn)	none
C[C@@H]1CCCCO[C@@H](CN(C)CC2CCCCC2)[C@@H](C)CN([C@@H](C)CO)C(=O)c2cc(NC(=O)Nc3cccc4ccccc34)ccc2O1	none
O=C(C1CCCCC1)N1CC2(C1)[C@@H](c1ccccc1)[C@@H](CO)N2CC1CCCC1	DENV2 CPE 69
CCSc1nnc(NC(=O)NC2CCCCC2)s1	none (no result: E-selectin induc)
Cc1ccc(NC(=O)Cn2nc(C)c(S(=O)(=O)N(C)C)c2C)cc1C	none
CN(C)CC#Cc1ccc([C@@H]2[C@H]3CN(C(=O)c4cccc(F)c4)CC(=O)N3[C@H]2CO)cc1	none
CCNc1nc(NCC)nc(C(=O)OCCO)n1	DENV2 CPE 28.8
Cc1ccc(S(=O)(=O)N(C)C[C@H]2OCc3cn(nn3)CCCC(=O)N([C@@H](C)CO)C[C@H]2C)cc1	none
N#C[C@@H]1[C@H](c2ccccc2C2=CCCCC2)[C@@H](CO)N1C(=O)CN1CCOCC1	none
O=C(c1ccc(NS(=O)(=O)c2ccc(F)cc2)cc1)N1CCCCCC1	SIRT5 block 16.7
C[C@@H](NC(=O)C[C@@H]1CC[C@@H]2[C@H](COC[C@H](O)CN2C(=O)Nc2cc(Cl)cc(Cl)c2)O1)c1ccccc1	none
CC[C@@H]1C=C(C(=O)O)[C@H](c2ccc(Cl)cc2)N1S(=O)(=O)c1ccc(C)cc1	none
C[C@@H]1CN([C@@H](C)CO)C(=O)Cc2cc(NC(=O)CCN3CCOCC3)ccc2O[C@@H]1CN(C)Cc1ccc2c(c1)OCO2	none (no result: E-selectin induc)
Cc1nc2c(C#N)cnn2c2c1CCNN2C	none (no result: E-selectin induc)
CC(=O)OCC(=O)[C@@]1(O)CC[C@H]2[C@@H]3C[C@H](C)C4=CC(=O)C=C[C@]4(C)[C@H]3[C@@H](O)C[C@@]21C	none
C[C@@H]1CN([C@@H](C)CO)C(=O)c2cc(NC(=O)c3ccccc3)ccc2O[C@@H](C)CCCCO[C@@H]1CN(C)C(=O)CCC(F)(F)F	DENV2 CPE 28.6
C[C@H](CO)N1C[C@H](C)[C@@H](CN(C)C(=O)Cc2ccccc2)Oc2cc(C#CC3CCCC3)ccc2S1(=O)=O	SIRT5 block 15
CCS(=O)(=O)N1CCCCN2[C@H](CO)[C@H](c3ccc(-c4ccc(C#N)cc4)cc3)[C@@H]2C1	none
Cc1ccc(S(=O)(=O)Nc2ccccc2C(=O)NCC2CCCO2)cc1 (stereo not drawn)	DENV2 CPE inconclusive
C[C@@H]1CCCCO[C@H](CN(C)Cc2ccc(C(=O)O)cc2)[C@@H](C)CN([C@@H](C)CO)C(=O)c2cc(NC(=O)c3ccccc3)ccc2O1	none
CCCCNC(=O)C1C(c2ccc(C(F)(F)F)cc2)=Nc2ccccc2N1C(=O)c1cccc(C(F)(F)F)c1 (stereo not drawn)	none (no result: SIRT5 block)
CCn1nc(C)cc1C(=O)Sc1ccc(Cl)cc1Cl	none
COC(=O)[C@]1(Cc2ccccc2)N[C@H](CN(C)S(=O)(=O)c2ccc(-c3ccccc3)cc2)[C@@H]2C(=O)N(Cc3ccccc3)C(=O)[C@@H]21	none

Source: PubChem BioAssay (Broad Institute)
